Test results as given in ChEMBL document CHEMBL2203273, “Prostratin and 12-O-tetradecanoylphorbol 13-acetate are potent and selective inhibitors of Chikungunya virus replication” (J Nat Prod, 2012).

Key:
Chikungunya virus = assay: Antiviral activity against Chikungunya virus 899 infected in african green monkey Vero cells assessed as inhibition of virus-induced cytopathic effect incubated for 6 to 7 days by MTS assay; assay type: functional, cell-based; settings: Chikungunya virus, 899, Vero
In short: (§1)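 Serial dilutions in MEM Rega3 with 2% FCS, L-glutamine and bicarbonate, added with 4× virus dilution and Vero cells (25 000 cells/well, subcultured 1:4, grown 7 days). Incubated 6−7 days, 37 °C, 5% CO2. Read-out is 5% MTS for 1.5 h, absorbance 498 nm. Data are percent of controls, EC50 from dose–response curves. Wells with >50% protection checked microscopically for CPE or altered morphology. Multiple independent experiments.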

Sindbis virus = assay: Antiviral activity against Sindbis virus HRsp infected in african green monkey Vero cells assessed as inhibition of virus-induced cytopathic effect incubated for 6 to 7 days by MTS assay; assay type: functional, organism-based; in short: as §1
[1] = Selectivity index, ratio of CC50 for african green monkey Vero cells to EC50 for Chikungunya virus 899; assay type: toxicity, cell-based; settings: read-out: Ratio CC50/EC50
[2] = Cytotoxicity against african green monkey Vero cells by MTS assay; assay type: cell-based; settings: chlorocebus sabaeus
In short: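 Vero cells (25 000/well) with serial compound dilutions in MEM Rega3 with 2% FCS, no virus, for 6−7 days at 37 °C, 5% CO2. Overall metabolism read by 5% MTS for 1.5 h, absorbance 498 nm. Uninfected control OD 0.6−0.8. CC50 is the concentration inhibiting metabolism by 50%, from dose–response curves. Multiple independent experiments.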

Semliki Forest virus = assay: Antiviral activity against Semliki forest virus infected in african green monkey Vero cells assessed as inhibition of virus-induced cytopathic effect incubated for 6 to 7 days by MTS assay; assay type: functional, organism-based; in short: as §1

Row | Compound | EC50 (Chikungunya virus) | EC50 (Sindbis virus) | selectivity ratio [1] | CC50 [2] | EC50 (Semliki Forest virus)
1 | CC1=C[C@H]2[C@@]3(O)[C@H](C)[C@@H](O)[C@]4(O)[C@H]([C@@H]3C=C(CO)C[C@]2(O)C1=O)C4(C)C [PHORBOL] | > 343 µM | > 274 µM | > 1 | > 343 µM | > 274 µM
2 | CC(=O)O[C@@]12C[C@@H](C)[C@@]3(O)[C@@H](C=C(CO)C[C@]4(O)C(=O)C(C)=C[C@@H]34)[C@@H]1C2(C)C [PROSTRATIN] | 2.6 µM | > 256 µM | 30.3 | 79 µM | > 256 µM
3 | CCCCCCCCCCCCCC(=O)O[C@@H]1[C@@H](C)[C@@]2(O)[C@@H](C=C(CO)C[C@@]3(O)C(=O)C(C)=C[C@@H]23)[C@@H]2C(C)(C)[C@]12OC(C)=O | 2.8 µM |  | 1.9 | 5.3 µM | 
4 | CCCCCCCCCCCC(=O)O[C@@H]1[C@@H](C)[C@@]2(O)[C@@H](C(=O)C(CO)=C[C@]3(O)C(=O)C(C)=C[C@@H]23)[C@@H]2C(C)(C)[C@]12OC(C)=O [TRIGOWIIN A] | 43.5 µM |  | > 2.3 | > 100 µM | 
5 | CCCCCCCCCCCCCC(=O)O[C@@H]1[C@@H](C)[C@@]2(O)[C@@H](C=C(CO)C[C@]3(O)C(=O)C(C)=C[C@@H]23)[C@@H]2C(C)(C)[C@]12OC(C)=O [PHORBOL MYRISTATE ACETATE] | 0.0029 µM | 2.2 µM | 1960 | 5.7 µM | > 162 µM
6 | CCN(CC)CCCC(C)Nc1ccnc2cc(Cl)ccc12 (stereo not given) [CHLOROQUINE] | 11 µM | 11 µM |  | 89 µM | 14 µM
